Calls of active or inactive are those of the source. No cut-off for these calls is given here.
Tests used:
[1] = molecular target: T1, Tyrosine-protein phosphatase non-receptor type 1 (Homo sapiens) (UniProt P18031); conditions: 5 uM
T1 sequence (whole entry): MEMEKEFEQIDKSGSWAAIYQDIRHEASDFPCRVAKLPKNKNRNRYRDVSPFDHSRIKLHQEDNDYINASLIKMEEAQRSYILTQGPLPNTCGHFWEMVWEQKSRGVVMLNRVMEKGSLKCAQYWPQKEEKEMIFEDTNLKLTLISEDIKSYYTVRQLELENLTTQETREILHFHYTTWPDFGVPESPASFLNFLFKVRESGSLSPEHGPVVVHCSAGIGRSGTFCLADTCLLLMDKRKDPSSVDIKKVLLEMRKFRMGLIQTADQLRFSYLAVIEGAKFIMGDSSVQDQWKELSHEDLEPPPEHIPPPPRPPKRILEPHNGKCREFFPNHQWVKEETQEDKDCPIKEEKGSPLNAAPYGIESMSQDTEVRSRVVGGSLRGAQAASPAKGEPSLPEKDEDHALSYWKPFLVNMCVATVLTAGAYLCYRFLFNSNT

Influenza A virus = assay: Antiviral activity against Influenza A virus A/WSN/33(H1N1) infected in MDCK cells at 100 uM preincubated with virus for 15 mins followed by cells addition measured at 36 hrs post infection; assay type: functional, A/WSN/1933(H1N1)
Procedure, shortened: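 MDCK canine kidney cells grown in DMEM and infected with influenza A/WSN/33 (H1N1). Compounds screened at 100 μM. Oseltamivir phosphate served as the positive control.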

[2] = molecular target: T2, Nuclear factor erythroid 2-related factor 2 (Homo sapiens) (UniProt Q16236); assay: Activation of NRF2 transcription in human HepG2C8 cells at 10 uM after 6 hrs by luciferase reporter gene assay relative to control; assay type: cell-based
T2 sequence (whole entry): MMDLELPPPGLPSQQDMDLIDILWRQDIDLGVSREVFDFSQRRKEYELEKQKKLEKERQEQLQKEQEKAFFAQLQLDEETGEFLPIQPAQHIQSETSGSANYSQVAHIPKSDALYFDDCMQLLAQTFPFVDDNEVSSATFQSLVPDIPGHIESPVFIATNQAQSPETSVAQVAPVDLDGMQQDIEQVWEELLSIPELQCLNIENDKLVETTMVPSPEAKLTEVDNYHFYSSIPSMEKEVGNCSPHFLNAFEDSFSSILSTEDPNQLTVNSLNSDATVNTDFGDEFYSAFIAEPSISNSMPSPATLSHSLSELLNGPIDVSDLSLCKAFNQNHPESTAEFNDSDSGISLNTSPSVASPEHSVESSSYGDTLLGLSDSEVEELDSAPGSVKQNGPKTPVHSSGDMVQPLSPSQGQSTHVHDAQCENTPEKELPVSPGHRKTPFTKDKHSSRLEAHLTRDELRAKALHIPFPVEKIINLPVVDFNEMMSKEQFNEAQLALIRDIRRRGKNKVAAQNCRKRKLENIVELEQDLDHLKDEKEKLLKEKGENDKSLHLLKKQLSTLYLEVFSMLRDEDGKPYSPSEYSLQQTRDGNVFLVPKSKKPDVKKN
Procedure, shortened: (§1)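 Luciferase reporter in HepG2C8 cells, which are HepG2 stably transfected with an Nrf2 luciferase reporter and grown in MEM. Screened at 10 μM, with dose-response over 2.5−40 μM. Activity expressed as fold of control. tBHQ positive control.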

[3] = molecular target: T2, Nuclear factor erythroid 2-related factor 2 (Homo sapiens); assay: Activation of NRF2 transcription in human HepG2C8 cells after 6 hrs by luciferase reporter gene assay; assay type: cell-based
Procedure, shortened: as §1

HepG2 [4] = assay: Toxicity in human HepG2 cells at 20 to 40 uM; assay type: cell-based; conditions: hepg2, 40 µM
Acetylcholinesterase [5] = molecular target: T3, Acetylcholinesterase (Homo sapiens, UniProt P22303); assay: Inhibition AChE (unknown origin) using ATCI as substrate assessed as hydrolysis of ATCI after 10 mins measured every 1 min for 10 times
Acetylcholinesterase [6] = molecular target: T3, Acetylcholinesterase; assay: Inhibition AChE (unknown origin) using ATCI as substrate assessed as hydrolysis of ATCI at 25 uM measured every 1 min for 10 times
Procedure, shortened: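 Commercial AChE (added as 0.025 U/mL solution) in Tris-HCl (30 mM, pH 8.0) with DTNB (added as 0.26 mM) and ATCI substrate (added as 0.2 mM); 200 μL mixture at room temperature. Thiocholine release read at 405 nm every min, 10 reads; linear slope taken as rate. Screening at 25 μM; galanthamine positive control.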

RAW264.7 [7] = assay: Antiinflammatory activity in mouse RAW264.7 cells assessed as inhibition of LPS-induced nitric oxide production at 10 uM after 24 hrs by Griess assay; assay type: functional; conditions: RAW264.7, 24 h
Procedure, shortened: (§2)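 RAW264.7 cells plated at 1.2 × 10^5/well in RPMI1640 and co-treated with compound and 1 μg/mL LPS for 24 h. Nitrite in medium read with Griess reagent (sulfanilamide/naphthylethylenediamine, phosphoric acid) after 15 min at 37 °C, absorbance 540 nm. […] Curcumin positive control.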

RAW264.7 [8] = assay: Antiinflammatory activity in mouse RAW264.7 cells assessed as inhibition of LPS-induced nitric oxide production after 24 hrs by Griess assay; assay type: functional, cell-based; conditions: RAW264.7, 24 h
Procedure, shortened: as §2

[9] = molecular target: T4, Tyrosinase (Homo sapiens) (UniProt P14679); assay: Inhibition of tyrosinase (unknown origin) using L-tyrosine as substrate assessed as oxidation of L-tyrosine at 20 uM after 15 mins
T4 sequence (whole entry): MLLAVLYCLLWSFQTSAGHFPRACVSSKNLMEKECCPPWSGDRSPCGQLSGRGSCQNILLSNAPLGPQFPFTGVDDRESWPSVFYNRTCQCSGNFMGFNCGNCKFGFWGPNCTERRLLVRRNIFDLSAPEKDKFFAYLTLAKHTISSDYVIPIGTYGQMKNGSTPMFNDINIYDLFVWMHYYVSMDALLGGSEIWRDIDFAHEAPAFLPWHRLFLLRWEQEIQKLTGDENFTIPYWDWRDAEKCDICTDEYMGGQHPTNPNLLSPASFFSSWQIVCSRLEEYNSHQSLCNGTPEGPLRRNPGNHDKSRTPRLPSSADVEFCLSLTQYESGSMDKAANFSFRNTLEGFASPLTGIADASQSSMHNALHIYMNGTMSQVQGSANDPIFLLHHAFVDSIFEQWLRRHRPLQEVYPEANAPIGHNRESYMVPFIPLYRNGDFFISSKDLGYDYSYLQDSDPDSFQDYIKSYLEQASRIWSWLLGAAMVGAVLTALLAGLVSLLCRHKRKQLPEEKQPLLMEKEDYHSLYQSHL
Procedure, shortened: (§3)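 Tyrosinase at 333 U/mL (stock) in 45 mM sodium phosphate, pH 6.6, with 2 mM L-tyrosine (stock). Incubated 37 °C for 15 min; oxidation read at 492 nm. Screened at 20 μM; dose-response for IC50. Glyasperin C positive control.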

Tyrosinase = molecular target: T5, Tyrosinase (Homo sapiens, UniProt P14679); assay: Inhibition of tyrosinase (unknown origin) using L-tyrosine as substrate assessed as oxidation of L-tyrosine after 15 mins
T5 sequence (P14679 whole entry): T4 sequence (whole entry)
Procedure, shortened: as §3

RAW264.7 [10] = assay: Antiinflammatory activity in mouse RAW264.7 cells assessed as inhibition of LPS-induced nitric oxide production at 20 uM after 24 hrs by Griess assay; assay type: functional; conditions: RAW264.7, 24 h
Procedure, shortened: as §2

[11] = molecular target: T2, Nuclear factor erythroid 2-related factor 2 (Homo sapiens); assay: Activation of NRF2 transcription in human HepG2C8 cells at 100 uM after 6 hrs by luciferase reporter gene assay relative to control; assay type: cell-based
[12] = molecular target: T1, Tyrosine-protein phosphatase non-receptor type 1 (Homo sapiens); assay: Inhibition of recombinant human PTP1B assessed as hydrolysis of p-nitrophenyl phosphate at 25 uM after 30 mins relative to control
HepG2 [13] = assay: Cytotoxicity against human HepG2 cells assessed as reduction in cell viability after 24 hrs by MTS assay; assay type: functional, cell-based; conditions: HepG2, 24 h
Procedure, shortened: (§4)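 Cells seeded at 5 × 10^3/well and cultured overnight, then exposed to compounds for 24 h. Viability read by MTS. Media: SW480 in RPMI1640, A549 in DMEM, MCF7 in MEM. […] Irinotecan positive control.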

SW480 [14] = assay: Cytotoxicity against human SW480 cells assessed as reduction in cell viability after 24 hrs by MTS assay; assay type: functional, cell-based; conditions: SW480, 24 h
Procedure, shortened: as §4

A549 [15] = assay: Cytotoxicity against human A549 cells assessed as reduction in cell viability after 24 hrs by MTS assay; assay type: functional, cell-based; conditions: A549, 24 h
Procedure, shortened: as §4

MCF7 [16] = assay: Cytotoxicity against human MCF7 cells assessed as reduction in cell viability after 24 hrs by MTS assay; assay type: functional, cell-based; conditions: MCF7, 24 h
Procedure, shortened: as §4

[17] = molecular target: T6, Tyrosine-protein phosphatase non-receptor type 1 (Homo sapiens, UniProt P18031); assay: Inhibition of recombinant human PTP1B assessed as hydrolysis of p-nitrophenyl phosphate
T6 sequence (P18031 whole entry): T1 sequence (whole entry)

MDCK = assay: Cytotoxicity against MDCK cells after 36 hrs; assay type: cell-based, Canis lupus familiaris; conditions: dog
SW480 [18] = assay: Cytotoxicity against human SW480 cells assessed as reduction in cell viability at 10 uM after 24 hrs by MTS assay; assay type: functional
Procedure, shortened: (§5)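 Cells seeded at 5 × 10^3/well and cultured overnight, then exposed to compounds for 24 h. Viability read by MTS. Media: SW480 in RPMI1640, A549 in DMEM, MCF7 in MEM. Irinotecan positive control.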

HepG2 [19] = assay: Cytotoxicity against human HepG2 cells assessed as reduction in cell viability at 10 uM after 24 hrs by MTS assay; assay type: functional
A549 [20] = assay: Cytotoxicity against human A549 cells assessed as reduction in cell viability at 10 uM after 24 hrs by MTS assay; assay type: functional
Procedure, shortened: as §5

MCF7 [21] = assay: Cytotoxicity against human MCF7 cells assessed as reduction in cell viability at 10 uM after 24 hrs by MTS assay; assay type: functional
Procedure, shortened: as §5

[22] = molecular target: T2, Nuclear factor erythroid 2-related factor 2 (Homo sapiens); assay: Inhibition of NRF2 transcription in human HepG2C8 cells at 10 uM after 6 hrs by luciferase reporter gene assay relative to control; assay type: cell-based
Procedure, shortened: as §1

T3 sequence (P22303 whole entry): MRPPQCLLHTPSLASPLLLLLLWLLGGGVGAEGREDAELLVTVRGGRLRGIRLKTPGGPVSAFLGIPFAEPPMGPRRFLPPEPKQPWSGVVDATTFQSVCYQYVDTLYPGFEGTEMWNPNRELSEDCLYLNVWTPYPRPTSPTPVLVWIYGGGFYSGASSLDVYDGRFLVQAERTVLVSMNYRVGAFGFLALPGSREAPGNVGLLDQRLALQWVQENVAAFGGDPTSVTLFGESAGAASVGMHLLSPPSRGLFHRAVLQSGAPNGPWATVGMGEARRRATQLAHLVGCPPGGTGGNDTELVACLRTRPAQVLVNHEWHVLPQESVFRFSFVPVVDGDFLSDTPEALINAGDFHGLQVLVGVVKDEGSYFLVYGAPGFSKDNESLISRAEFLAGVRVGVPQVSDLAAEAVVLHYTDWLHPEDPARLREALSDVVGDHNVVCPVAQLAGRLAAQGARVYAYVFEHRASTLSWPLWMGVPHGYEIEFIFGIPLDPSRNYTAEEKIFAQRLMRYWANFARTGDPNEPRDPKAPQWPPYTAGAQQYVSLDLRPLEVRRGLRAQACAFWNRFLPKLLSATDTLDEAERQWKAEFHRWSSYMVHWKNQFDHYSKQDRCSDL

C[C@H]1[C@H](C)CC[C@]2(C(=O)O)CC[C@]3(C)C(=CC[C@@H]4[C@@]5(C)CC[C@H](O)C(C)(C)[C@@H]5CC[C@]43C)[C@H]12
inhibition [1]: 45%

CC(C)=CCc1c(O)cc2occ(-c3ccc(O)cc3O)c(=O)c2c1O [UNCINANONE A]
Activity (Influenza A virus): >30%
fold change (FC) [2]: 6.68
Activity [3]: Dose-dependent effect
Activity (HepG2 [4]): Toxic

COc1cc2occ(-c3ccc(O)cc3O)c(=O)c2c(O)c1CC=C(C)C
IC50 (Acetylcholinesterase [5]): 9.9 µM
inhibition (Acetylcholinesterase [6]): 83%

COc1c2c(cc(O)c1CC=C(C)C)OCC(c1ccc(O)cc1O)=C2
Activity (Influenza A virus): >30%
fold change (FC) [2]: 4.7
inhibition at 10 µM (RAW264.7 [7]): > 50%
IC50 (RAW264.7 [8]): 8.1 µM
inhibition [9]: inactive

O=c1c(O)c(-c2ccc(O)cc2)oc2cc(O)cc(O)c12 [KAEMPFEROL]
inhibition [9]: > 95%
IC50 (Tyrosinase): 1 µM

COc1cc(/C=C/C(=O)CC(=O)/C=C/c2ccc(O)c(OC)c2)ccc1O [CURCUMIN]
inhibition at 10 µM (RAW264.7 [7]): 12%
inhibition at 20 µM (RAW264.7 [10]): 53%
IC50 (RAW264.7 [8]): 19.1 µM

CC(C)(C)c1cc(O)ccc1O
fold change (FC) [2]: 1.51
fold change (FC) [11]: 4.34

COc1c(-c2ccc(O)c(CC=C(C)C)c2)oc2cc(O)cc(O)c2c1=O
inhibition at 10 µM (RAW264.7 [7]): > 50%
IC50 (RAW264.7 [8]): 12.1 µM
inhibition [12]: 85%

CC(C)=CCc1cc(-c2coc3cc(O)c(CC=C(C)C)c(O)c3c2=O)cc(O)c1O
IC50 (HepG2 [13]): 4.4 µM
IC50 (SW480 [14]): 6.5 µM
IC50 (A549 [15]): 6.4 µM
IC50 (MCF7 [16]): 6.6 µM
inhibition [12]: > 95%
IC50 [17]: 3 µM
Activity (MDCK): Toxic

COc1c(CC=C(C)C)c(O)cc2c1C[C@H](c1ccc(O)c(CC=C(C)C)c1O)CO2 [LICORICIDIN]
IC50 (Acetylcholinesterase [5]): 15.5 µM
inhibition (Acetylcholinesterase [6]): 82%
IC50 (HepG2 [13]): 0.3 µM
IC50 (SW480 [14]): 7.1 µM
IC50 (A549 [15]): 6.9 µM
IC50 (MCF7 [16]): 5.2 µM
inhibition [12]: > 95%
Activity (MDCK): Toxic

COc1cc2c(c(OC)c1CC=C(C)C)C[C@H](c1ccc(O)cc1O)CO2 [GLYASPERIN D]
Activity (SW480 [18]): 78%
Activity (HepG2 [19]): 99%
Activity (A549 [20]): 25%
Activity (MCF7 [21]): 98%
IC50 (HepG2 [13]): 3.8 µM
IC50 (SW480 [14]): 7.2 µM
IC50 (A549 [15]): 12.9 µM
IC50 (MCF7 [16]): 6.7 µM
inhibition [9]: > 95%
IC50 (Tyrosinase): 0.154 µM

CC(C)=CCc1c(O)ccc(-c2coc3cc(O)c(CC=C(C)C)c(O)c3c2=O)c1O
inhibition (Acetylcholinesterase [6]): 71%
IC50 (HepG2 [13]): 1.1 µM
IC50 (SW480 [14]): 6.4 µM
IC50 (A549 [15]): 7.1 µM
IC50 (MCF7 [16]): 6 µM
inhibition [12]: > 95%
IC50 [17]: 0.4 µM
Activity (MDCK): Toxic

COc1c2c(cc3c1CCC(C)(C)O3)OC[C@@H](c1ccc(O)c(CCC(C)(C)O)c1O)C2
inhibition [22]: 76%

COc1c(CC=C(C)C)c(O)cc2c1C[C@H](c1ccc(O)cc1O)CO2 [GLYASPERIN C]
inhibition [9]: > 95%
IC50 (Tyrosinase): 0.177 µM
